Compound activity as filed in PubChem BioAssay.
A selection: hits, their analogues and other compounds. The true share with any hit is near 2.9%.
mABHD4 FP: ABHD4 (mouse) inhibition, primary FP screen. purified mABHD4, FP-Rh probe fluorescence polarization. Q8VD66. inhibition, % at 8.92 µM. 370,000 compounds, 0.54% hits;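 active means inhibition exceeding the mean over every tested compound plus 3 SD, cut at about 30% in these data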;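 further: 0% = plate median of compound wells and 100% = S159A mutant with DMSO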
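Test system: mABHD4 protein; Read-out basis: % inhibition; Incubation: 45 min + 60 min at 25 °C; Repeats: single replicate; Technique: fluorescence polarization with parallel and perpendicular emission, 525/598 nm; Compound: 8.92 µM, single dose; Benchmarks: full inhibition S159A mutant plus DMSO, zero as sample-well median.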
SIAE inh: blocks human sialic acid acetylesterase | SIAE FP-Rh probe binding, fluorescence polarization | Q9HAT2 | AID 1053197 | inhibition, % at 9.66 µM | 370,000 compounds, 0.69% hits;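 active means inhibition above a cutoff: mean of compounds within the control limits plus 3 SD of those, cut at about 17% in these data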;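 further: 0% = plate median of compound wells and 100% = probe without SIAE protein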
HTRA1 inhibitor: HTRA1 (human) protease inhibition; 340,000 compounds, 0.5% hits; inhibition, % at 5.96 µM; recombinant HTRA1, FP-rhodamine activity-based probe, fluorescence polarization; Q92743; in the data active means inhibition above about 36%;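 further: 0% = enzyme with DMSO and 100% = wells lacking enzyme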
Target sequence (Q92743 whole entry, looked up): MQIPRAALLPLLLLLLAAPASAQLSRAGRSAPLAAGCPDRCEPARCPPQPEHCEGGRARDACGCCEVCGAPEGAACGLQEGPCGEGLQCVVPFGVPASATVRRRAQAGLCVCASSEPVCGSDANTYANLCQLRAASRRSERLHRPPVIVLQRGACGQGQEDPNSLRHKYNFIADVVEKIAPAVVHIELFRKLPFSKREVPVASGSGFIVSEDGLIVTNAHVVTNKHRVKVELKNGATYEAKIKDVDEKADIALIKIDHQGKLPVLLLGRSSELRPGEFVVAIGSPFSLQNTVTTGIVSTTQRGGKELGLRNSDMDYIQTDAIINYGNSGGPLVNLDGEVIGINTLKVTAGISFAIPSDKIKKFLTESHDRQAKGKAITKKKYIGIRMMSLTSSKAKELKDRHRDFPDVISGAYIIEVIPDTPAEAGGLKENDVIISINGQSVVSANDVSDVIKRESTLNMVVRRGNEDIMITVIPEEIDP
PRMT1 inh: PRMT1 (human) inhibition, primary screen. inhibition, % at 2.79 µM. 370,000 compounds, 1.3% hits. recombinant PRMT1, activity-based probe fluorescence polarization. Q99873;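 active means inhibition above about 21% made by adding two undisclosed values, limit read from the data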
PAD4 inh: PAD4 (human) enzyme inhibition | 330,000 compounds, 0.41% hits | Q9UM07 | inhibition, % at 6.36 µM | recombinant PAD4, RCA probe fluorescence polarization;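 active means percent inhibition above a cutoff equal to the mean of all tested compounds plus 3 SD, cut at about 15% in these data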;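 further: 0% = PAD4 with RCA probe and DMSO and 100% = probe without PAD4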
TCR CD3 inh: blocks the human TCR-CD3 interaction; TAMRA-labeled TCR probe fluorescence, biochemical; inhibition, % at 9.4 µM; 360,000 compounds, 0.37% hits; AID 651800; in the data active means inhibition above about 19%;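 further: recombinant mutant TCR 2C K166C tagged with TAMRA read by polarization; 0% = receptor in buffer alone and 100% = receptor with positive control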
SIAE inh conf: confirmation of human SIAE inhibitors | shares compounds with SIAE inh | inhibition, % at 9.66 µM | 2,300 compounds, 13% hits | SIAE FP-Rh activity-based probe, fluorescence polarization | AID 1117263;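 active means mean inhibition of the replicates above the hit cutoff set in the primary screen, cut at about 17% in these data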;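 further: 0% = SIAE with DMSO and probe and 100% = probe without SIAE; inhibitors lower polarization as more probe stays unbound to SIAE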
Active calls of the source: *; / = no result given.

SMILES	mABHD4 FP	SIAE inh	HTRA1 inhibitor	PRMT1 inh	PAD4 inh	TCR CD3 inh	SIAE inh conf
CCC(CCC(=O)Nc1cccc([N+](=O)[O-])c1)C(=O)O (centres undefined)	2	23*	-3	0	-1	5	4
O=C(c1ccccc1Oc1ccccc1)N1CCC(Oc2cccnc2)CC1	-1	20*	/	-2	/	/	1
COC(=O)C1=C(C)N(C)C(=NCc2ccc3c(c2)OCO3)NC1c1cccc(C(F)(F)F)c1 (centres undefined)	-3	4	/	2	/	-2	/
O=[N+]([O-])c1cccc(-c2csc(N/N=C/c3cccc(O)c3)n2)c1	8	27*	4	0	-2	7	0
O=C(CSc1nnc(COc2ccccc2)n1-c1ccc(Cl)cc1)Nc1ccc2c(c1)OCCO2	-12	-1	/	0	/	/	/
NC(=S)N/N=C1\CCOc2ccc(Cl)cc21	10	18*	-2	5	-4	-6	-2
COC(=O)C1=C(C)N(Cc2ccc(C(F)(F)F)cc2)C(=NCc2ccccc2C(F)(F)F)NC1c1cccc(Cl)c1 (centres undefined)	7	-4	/	8	/	-4	/
COc1c(OC(C)=O)ccc(/C=C/c2ccc3cccc(OCc4ccccc4)c3n2)c1[N+](=O)[O-]	-11	28*	-7	2	-1	-4	-16
CCOC(=O)c1ccc(S(=O)(=O)NCC(c2ccc(N(C)C)cc2)c2c[nH]c3ccccc23)cc1 (centres undefined)	-23	23*	-8	0	1	0	1
COc1ccc(-c2cc(-c3nnc(SCC(=O)N4CCOCC4)n3N)[nH]n2)cc1	1	5	/	-3	/	/	/
O=C1C=C(Nc2cccnc2)c2ccccc2C1=O	27	5	11	1	/	2	/
COc1ccc(NC(=O)CSc2nnc(-c3n[nH]c4c3CCC4)n2N)cc1OC	4	0	/	-4	/	/	/
COc1cccc(N2CCN(c3ncnc4c3[nH]c3ccc(F)cc34)CC2C)c1 (centres undefined)	0	19*	-18	5	0	1	-4
CC(=O)Nc1cc(-c2cccc(NS(C)(=O)=O)c2)cn2c(-c3cccc(C(F)(F)F)c3)cnc12	-27	-19	/	4	/	-3	/
CC(=O)Nc1ccc(C(=O)NCCCSc2ccccc2)cc1	-8	1	1	-2	1	6	/
COc1ccc(/C=C2\N=C3CCCCCN3C2=O)cc1OC	-2	110*	11	-2	-4	-2	5
CC(C#N)(NC(=O)CN1CCN(S(=O)(=O)c2ccccc2C#N)CC1)C1CC1 (centres undefined)	-1	20*	7	-2	-2	1	-1
CCOc1cccc(/C=N/N2CCN(c3ccc(Cl)cc3)CC2)c1O	2	21*	-25	-7	4	0	1
COc1ccccc1CCC[C@@H](CCS(=O)(=O)C(C)C)CC1CCCCC1	-4	1	/	-1	/	/	/
CC(C)=CCc1cc(-c2oc3cc(O)cc(O)c3c(=O)c2O)ccc1O	15	23*	12	-3	-3	10	1
C/C(=N\NC(=O)CSc1nnc(-c2ccccc2)n1-c1ccc(C)cc1)c1ccc(-c2ccccc2)cc1	-12	2	/	-3	/	/	/
CCOC(=O)Cc1c(Sc2ccccc2)c2cc(C)ccc2n1C	2	-1	-9	2	-1	-4	/
Cc1ccc(NS(=O)(=O)c2ccc3c(c2)C(=O)c2ccccc2C3=O)c(C)c1	11	18*	-2	-2	4	-1	4
COc1ccc(C(=O)NCCn2ccc3ccccc32)cc1OC	2	22*	-6	-3	-1	-1	0
COCCN(C(=O)COC(=O)/C=C/c1cccs1)c1c(N)n(Cc2ccccc2)c(=O)[nH]c1=O	0	21*	-1	-1	0	0	-1
SMILES	mABHD4 FP	SIAE inh	HTRA1 inhibitor	PRMT1 inh	PAD4 inh	TCR CD3 inh	SIAE inh conf
O=C(OCn1ncc(Cl)c(Cl)c1=O)c1ccc(C(F)(F)F)cc1	-4	-6	-1	5	/	-7	/
CC1CCC2(CCC(=O)N2CCCOC(=O)NC(C)(C)C)CC1 (centres undefined)	0	47*	/	2	/	/	-5
Cc1ccccc1Cn1c(=N)n(CC(=O)c2ccco2)c2ccccc21	6	22*	-5	-2	0	3	3
COc1cccc(OCCn2cc(/C=N/NC(=O)c3ccncc3)c3ccccc32)c1	0	31*	1	1	5	-2	0
c1ccc(-c2cc(-c3nnc4sc(Cc5cccs5)nn34)[nH]n2)cc1	-22	-17	/	2	/	/	/
Cc1cc(NS(=O)(=O)c2ccc(NC(=O)CSc3nnc(-c4cccnc4)n3-c3ccccc3)cc2)nc(C)n1	0	8	/	-4	/	/	/
O=C(O)CCCC[n+]1ccccc1	1	4	/	5	/	0	/
CCCSc1ccc(-c2nn(-c3ccccc3)cc2/C=C(/C#N)C(=O)N2CCOCC2)cc1	0	-8	-32	1	0	-6	/
COc1ccc(CC(=O)N2CCN(C(=O)c3ccc4nc(C)n(C5CCCC5)c4c3)CC2)cc1	3	6	/	-2	/	/	/
Clc1ncc(CN2CCN(Cc3ccccc3)CC2)s1	-2	28*	1	-3	1	6	-3
N=C1SCC(=O)N1c1ccccc1Cl	-8	3	-1	4	-2	-1	/
Oc1cccc(/C=N/Nc2ncnc3c2ncn3Cc2ccccc2)c1	6	8	1	4	0	-8	/
CNC(=S)N/N=C/c1cn(CCOc2cccc(OC)c2)c2ccccc12	2	22*	4	-3	4	5	7
C=CCNC(=O)Nc1ccc2c(c1)[C@@]1(CC(=O)N(CC(C)C)C1c1ccccc1)C(=O)N2C (some centres undefined)	1	0	/	-6	/	/	/
Cc1[nH]c(C)c(C(=O)/C=C/c2ccc([N+](=O)[O-])cc2)c1C	15	25*	17	2	2	-1	3
